Results as given in ChEMBL document CHEMBL1122683, “Histamine H2 receptor antagonists. 1. Synthesis of N-cyano and N-carbamoyl amidine derivatives and their biological activities” (1984).
pEC50: −log10 of the molar value.

Columns and labels:
Cavia porcellus = species on record: Cavia porcellus; experiment: Dose representing 50% inhibition of positive chronotropic response to histamine in guinea pig atrium (5 x 10e -6M); assay type: functional; details: Cardiac atrium, read-out: ED50 (the source's name)
Procedure, shortened: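 Isolated right atria from guinea pig, three to four preparations per compound. Test agent added 10 min ahead of histamine (5 × 10⁻⁶ M). Read-out is inhibition of the histamine-induced rise in atrial rate. Percent inhibition plotted against log concentration, and the 50%-inhibiting dose read from that curve; means ± SE.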

Canis familiaris = experiment: Reduction in acid response to histamine(160 ug/kg/h i.v.) in anesthetized dogs with acute gastric fistula.; assay type: functional; details: Canis lupus familiaris, Stomach, iv
Procedure, shortened: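 Mongrel dogs of 8–10 kg, fasted 24 h and anesthetized with pentobarbital 30 mg/kg i.v. Pylorus and esophagus ligated, with a stainless steel cannula in the stomach. Histamine infused at 160 μg/(kg h), drugs given i.v., gastric juice collected every 15 min. Inhibition taken from predrug minus minimum acid output (within 45 min). ED50 from a semilog dose-response plot.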

SMILES	pEC50 (Cavia porcellus)	ED50 (Canis familiaris) [mg/kg]
Cc1[nH]cnc1CSCCC(=N)NC#N	< 4.00	–
Cl.Cl.N=C(CCSCc1ccccn1)NC(N)=O	4.92	2.5
C/N=C(/CCSCc1ccc(CN(C)C)o1)NC#N	3.77	> 10
NC(=O)CCSCc1csc(N=C(N)N)n1	6.00	–
C/N=C(/CCSCc1csc(N=C(N)N)n1)NC#N	6.01	0.39
Cc1[nH]cnc1CSCCC(=N)NC(N)=O.Cl.Cl	6.05	0.22
N#C/N=C(\N)CCSCc1csc(N)n1	< 4.00	–
C/N=C(/NC)Nc1nc(CSCCC(=N)NC#N)cs1	< 4.00	–
Cl.Cl.N=C(N)Nc1nc(CSCCC(=N)NC(N)=O)cs1	7.13	0.0064
N#CNC(=N)CCSCc1noc(NC(=N)N)n1	< 4.00	–
Cl.Cl.N=C(CCSCc1nc[nH]n1)NC(N)=O	4.39	6.9
N=C(CCSCc1[nH]cnc1C(F)(F)F)NC(N)=O	< 4.00	–
N#CNC(=N)CCCCc1csc(NC(=N)N)n1	6.92	0.022
CC(=N)Nc1nc(CSCCC(=N)NC#N)cs1	5.04	–
C#CC/N=C(/CCSCc1nc[nH]c1C)NC#N	< 4.00	–
N#CNC(=N)CCCOc1cccc(CN2CCCCC2)c1	5.33	2.3
CN/C(=N\CCSCc1nc[nH]c1C)NC#N [CIMETIDINE]	5.57	0.33

SMILES	pEC50 (Cavia porcellus)	ED50 (Canis familiaris) [mg/kg]
N#CNC(=N)CCSCc1ccc(CN2CCOCC2)o1	< 4.00	–
CCc1[nH]cnc1CSCCC(=N)NC(N)=O.Cl.Cl	5.70	0.33
Cl.Cl.N=C(CCSCc1c[nH]cn1)NC(N)=O	5.28	1.3
N#CNC(=N)CCSCc1csc(NC(=N)N)n1	6.74	0.018
CN(C)Nc1nc(CSCCC(=N)NC#N)cs1	< 4.00	–
N#CNC(=N)CCSCc1nc[nH]n1	< 4.00	–
CN(C)Cc1cccc(OCCCC(=N)NC#N)c1	4.70	9
C/N=C(/N)Nc1nc(CSCCC(=N)NC#N)cs1	5.92	–
N=C(N)Nc1nc(CSCCC(=N)NC(N)=O)no1	4.59	–
N#CNC(=N)CCSCc1ccccn1	< 4.00	–
CN(C)Cc1ccc(CSCCC(=N)NC#N)s1	4.89	4.4
N#CNC(=N)CCCOc1cccc(CN2CCCC2)c1	4.89	3.5
CC(=N)Nc1nc(CSCCC(=N)NC(N)=O)cs1	5.60	–
N#CNC(=N)CCSCc1ccc(CN2CCCCC2)o1	4.46	–
C/N=C(/CCSCc1[nH]cnc1C)NC#N	< 4.00	–
C/N=C(/N)Nc1nc(CSCCC(=N)NC(N)=O)cs1.Cl.Cl	6.49	0.046
CN(C)Cc1ccc(CSCCC(=N)NC#N)o1	5.68	0.28
